Data from ChEMBL document CHEMBL1157208, “Synthesis and CNS depressant activity of some novel 3-[5-substituted 1,3,4-thiadiazole-2-yl]-2-styryl quinazoline-4(3H)-ones” (Eur J Med Chem, 2008).
The source made the active and inactive calls. The rule behind the calls is not given here.

How the values were obtained:
Mus musculus [1] = assay: Anticonvulsant activity in mouse assessed as inhibition of pentylenetetrazole-induced seizure at 300 mg/kg, ip after 0.5 hrs; assay type: functional, organism-based; set-up: dose 300 mg/kg
Procedure, shortened: (§1)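 Male albino mice (CF-1 or Swiss, 18–25 g) received compound suspended in polyethylene glycol 400, i.p., 0.01 ml/g, at 30, 100 and 300 mg/kg. Maximal electroshock and subcutaneous pentylenetetrazole seizure tests were run at 0.5 and 4 h by a previously reported procedure.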

Mus musculus [2] = assay: Sedative-hypnotic effect in mouse assessed as inhibition of locomotor activity at 100 mg/kg, ip by actophotometer; assay type: functional; conditions: route intraperitoneal
Procedure, shortened: (§2)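 Locomotor activity in mice was read as a digital photocell score on an actophotometer. Baseline was taken 24 h before treatment, then at 30 min and 1 h after 100 mg/kg i.p. Controls received PEG 400. Percent decrease was calculated from the 1 h values. Results are mean ± SEM of six mice, compared with Student's t test.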

Mus musculus [3] = assay: Sedative-hypnotic effect in mouse assessed as decrease locomotor activity score at 100 mg/kg, ip after 0.5 hrs by actophotometer; assay type: functional; conditions: route intraperitoneal; procedure, shortened: as §2
Mus musculus [4] = assay: Anticonvulsant activity in mouse assessed as inhibition of maximal electroshock-induced seizures at 300 mg/kg, ip after 0.5 hrs; assay type: functional, organism-based; set-up: dose 300 mg/kg; procedure, shortened: as §1
Mus musculus [5] = assay: Neurotoxicity in mouse at 300 mg/kg, ip after 0.5 hrs by rotarod test; assay type: toxicity, organism-based; set-up: dose 300 mg/kg, route intraperitoneal; conditions: in vivo
Procedure, shortened: (§3)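 Mice dosed i.p. at 30, 100 and 300 mg/kg in PEG 400 were examined 0.5 and 4 h later on a rotorod. Animals were pre-trained on a 3.2 cm rod turning at 6 rpm. Neurotoxicity meant failing to keep equilibrium for at least 1 min in each of three trials. The value is the minimum dose affecting half or more of the animals.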

Mus musculus [6] = assay: Sedative-hypnotic effect in mouse assessed as decrease locomotor activity score at 100 mg/kg, ip after 1 hr by actophotometer; assay type: functional; conditions: route intraperitoneal; procedure, shortened: as §2
Mus musculus [7] = assay: Anticonvulsant activity in mouse assessed as inhibition of pentylenetetrazole-induced seizure at 300 mg/kg, ip after 4 hrs; assay type: functional, organism-based; set-up: dose 300 mg/kg; procedure, shortened: as §1
Mus musculus [8] = assay: Neurotoxicity in mouse at 300 mg/kg, ip after 4 hrs by rotarod test; assay type: toxicity, organism-based; set-up: dose 300 mg/kg, route intraperitoneal; conditions: in vivo; procedure, shortened: as §3
Mus musculus [9] = assay: Anticonvulsant activity in mouse assessed as inhibition of maximal electroshock-induced seizures at 300 mg/kg, ip after 4 hrs; assay type: functional, organism-based; set-up: dose 300 mg/kg; procedure, shortened: as §1
Mus musculus [10] = assay: Anticonvulsant activity in ip dosed mouse assessed as inhibition of pentylenetetrazole-induced seizure after 0.5 hrs; assay type: functional; procedure, shortened: as §1
Mus musculus [11] = assay: Anticonvulsant activity in ip dosed mouse assessed as inhibition of maximal electroshock-induced seizures after 0.5 hrs; assay type: functional; procedure, shortened: as §1
Mus musculus [12] = assay: Toxicity in mouse at 300 mg/kg, ip; assay type: organism-based; set-up: dose 300 mg/kg, route intraperitoneal; conditions: in vivo
Mus musculus [13] = assay: Sedative-hypnotic effect in mouse assessed as inhibition of locomotor activity at 25 mg/kg, po by actophotometer; assay type: functional
Mus musculus [14] = assay: Anticonvulsant activity in ip dosed mouse assessed as inhibition of maximal electroshock-induced seizures after 4 hrs; assay type: functional; procedure, shortened: as §1
Mus musculus [15] = assay: Sedative-hypnotic effect in mouse assessed as decrease locomotor activity score at 25 mg/kg, po after 1 hr by actophotometer; assay type: functional
Mus musculus [16] = assay: Neurotoxicity in ip dosed mouse after 4 hrs by rotarod test; assay type: toxicity, organism-based; conditions: in vivo; procedure, shortened: as §3
Mus musculus [17] = assay: Neurotoxicity in ip dosed mouse after 0.5 hrs by rotarod test; assay type: toxicity, organism-based; conditions: in vivo; procedure, shortened: as §3
Mus musculus [18] = assay: Sedative-hypnotic effect in mouse assessed as decrease locomotor activity score at 25 mg/kg, po after 0.5 hrs by actophotometer; assay type: functional
Mus musculus [19] = assay: Anticonvulsant activity in ip dosed mouse assessed as inhibition of pentylenetetrazole-induced seizure after 4 hrs; assay type: functional; procedure, shortened: as §1

SMILES | Activity (Mus musculus [1]) | inhibition in vivo at 100 mg/kg (Mus musculus [2]) | Activity (Mus musculus [3]) | Activity (Mus musculus [4]) | Activity (Mus musculus [5]) | Activity (Mus musculus [6]) | Activity (Mus musculus [7]) | Activity (Mus musculus [8]) | Activity (Mus musculus [9]) | Activity (Mus musculus [10]) | Activity (Mus musculus [11]) | Activity (Mus musculus [12]) | inhibition in vivo at 25 mg/kg (Mus musculus [13]) | Activity (Mus musculus [14]) | Activity (Mus musculus [15]) | Activity (Mus musculus [16]) | Activity (Mus musculus [17]) | Activity (Mus musculus [18]) | Activity (Mus musculus [19])
Cc1ccc(/C=C/c2nc3ccccc3c(=O)n2-c2nnc(-c3ccc(C)cc3)s2)cc1 | inactive | 71% | 291.39 | inactive | Not Active | 92.2 | inactive | Not Active | inactive | – | – | – | – | – | – | – | – | – | –
CCCC(CCC)C(=O)[O-].[Na+] [VALPROATE SODIUM] | – | – | – | inactive | Not Active | – | inactive | Not Active | inactive | 300 mg/kg | – | – | – | – | – | – | – | – | –
O=c1c2ccccc2nc(/C=C/c2ccccc2)n1-c1nnc(-c2ccccc2)s1 | inactive | 55% | 472.31 | – | Not Active | 249.45 | – | Not Active | inactive | – | 30 mg/kg | Toxic | – | – | – | – | – | – | –
COc1ccc(-c2nnc(-n3c(/C=C/c4ccccc4)nc4ccccc4c3=O)s2)cc1 | inactive | 36% | 381.82 | inactive | Not Active | 266.36 | inactive | Not Active | inactive | – | – | – | – | – | – | – | – | – | –
Cc1ccc(/C=C/c2nc3ccccc3c(=O)n2-c2nnc(/C=C/c3ccccc3)s2)cc1 | inactive | 67% | 310.32 | inactive | Not Active | 123.32 | inactive | Not Active | inactive | – | – | – | – | – | – | – | – | – | –
COc1ccc(/C=C/c2nc3ccccc3c(=O)n2-c2nnc(/C=C/c3ccccc3)s2)cc1 | inactive | 51% | 362.37 | inactive | Not Active | 228.32 | inactive | Not Active | inactive | – | – | – | – | – | – | – | – | – | –
CCC1(C)CC(=O)NC1=O (configuration not stated) [ETHOSUXIMIDE] | – | – | – | inactive | Not Active | – | inactive | Not Active | inactive | 300 mg/kg | – | – | – | – | – | – | – | – | –
O=C1NC(=O)C(c2ccccc2)(c2ccccc2)N1 [PHENYTOIN] | inactive | – | – | – | – | – | inactive | – | – | – | 30 mg/kg | – | 70% | 30 mg/kg | 164.1 | 100 mg/kg | 100 mg/kg | 251.02 | –
Cc1ccc(/C=C/c2nc3ccccc3c(=O)n2-c2nnc(-c3cccc(Cl)c3)s2)cc1 | – | 65% | 298.67 | inactive | Not Active | 128.94 | – | Not Active | inactive | 300 mg/kg | – | – | – | – | – | – | – | – | 300 mg/kg
Cc1ccc(-c2nnc(-n3c(/C=C/c4ccccc4)nc4ccccc4c3=O)s2)cc1 | inactive | – | 531 | inactive | Not Active | 467 | inactive | Not Active | inactive | – | – | – | – | – | – | – | – | – | –
Cc1ccc(/C=C/c2nc3ccccc3c(=O)n2-c2nnc(-c3ccccc3)s2)cc1 | inactive | 55% | 353.52 | inactive | Not Active | 185.15 | inactive | Not Active | inactive | – | – | – | – | – | – | – | – | – | –
